Measured values: article PMC4467529 (Bioorganic & medicinal chemistry, 2015)

Key:
NF-κB = format: cell-based, human; details: Homo sapiens, SW1353, read-out: NF-κB IC50
Summary of the method: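 SW1353 cells were grown in DMEM/F12 with 10% FBS and electroporated with an NF-κB luciferase plasmid (50 μg/mL; 160 V, one 70-ms pulse). They were plated at 1.25 × 10⁵ cells/well for 24 h. […] Parthenolide was the reference; Sp-1 served as control factor.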

[1] = In vitro cytotoxicity, Neutral Red assay; format: cell-based; details: pig, LLC-PK11 pig kidney epithelial cells
Summary of the method: (§1)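 Cells were kept in RPMI-1640 with 10% bovine calf serum and amikacin 60 mg/L at 37 °C, 5% CO₂. They were seeded at 25,000 cells/well and grown 24 h, then exposed 48 h to test compound diluted in serum-free medium, tested up to 25 μg/ml. Viability was read by Neutral Red, as % decrease versus vehicle. IC50 came from dose curves, in triplicate, with doxorubicin as reference.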

[2] = In vitro cytotoxicity, Neutral Red assay; format: cell-based; details: African green monkey, Vero cells (kidney fibroblasts)
Summary of the method: as §1

[3] = In vitro cytotoxicity, Neutral Red assay; format: cell-based; details: human, SK-OV-3 ovary carcinoma cells
Summary of the method: (§2)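 Cells grown in RPMI-1640 with 10% bovine calf serum and amikacin (60 mg/L), 37°C, 5% CO₂, 95% humidity. Seeded at 25,000 cells/well, grown 24 h. Test samples diluted in serum-free medium, exposure 48 h. Viable cells counted by Neutral Red uptake; % viability loss against vehicle control. IC50 from dose curves, triplicate, means reported.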

[4] = In vitro cytotoxicity, Neutral Red assay; format: cell-based; details: human, BT-549 breast ductal carcinoma cells
Summary of the method: as §1

[5] = In vitro cytotoxicity, Neutral Red assay; format: cell-based; details: human, KB oral epidermal carcinoma cells
Summary of the method: as §2

[6] = In vitro cytotoxicity, Neutral Red assay; format: cell-based; details: human, SK-MEL malignant melanoma cells
Summary of the method: as §1

[7] = cited from earlier work
iNOS = iNOS (Mus musculus, UniProt P29477); test: iNOS inhibitory assay in LPS-induced mouse macrophages; format: cell-based; details: LPS-induced RAW264.7 macrophages

| SMILES | IC50 (NF-κB) [µg/mL] | iNOS inhibitory activity (in words) (iNOS) | IC50 at 48 h [1] [µg/mL] | IC50 at 48 h [2] [µg/mL] | IC50 at 48 h [3] [µg/mL] | IC50 at 48 h [4] [µg/mL] | IC50 at 48 h [5] [µg/mL] | IC50 at 48 h [6] [µg/mL] | anti-inflammatory and antinociceptive activities (in words) [7] |
| --- | --- | --- | --- | --- | --- | --- | --- | --- | --- |
| O=c1oc2ccccc2n1CCCCN1CCN(CCn2c(=O)oc3ccccc32)CC1 [Compound 5c, 3-(2-(4-(4-(2-oxobenzo[d]oxazol-3(2H)-yl)butyl)piperazin-1-yl)ethyl)benzo[d]oxazol-2(3H)-one] | > 25 |  | > 25 | > 25 | > 25 | > 25 | > 25 | > 25 |  |
| O=C(c1ccccc1)c1ccc2[nH]c(=O)sc2c1 [Compound S-14080] |  |  |  |  |  |  |  |  | superior to acetylsalicylic acid and equivalent to glafenine |
| O=c1sc2ccccc2n1CCCCN1CCN(CCCCn2c(=O)sc3ccccc32)CC1 [Compound 3f, 3,3′-(piperazine-1,4-diylbis(butane-4,1-diyl))bis(benzo[d]thiazol-2(3H)-one)] |  | no activity | > 25 | > 25 | > 25 | > 25 | > 25 | > 25 |  |
| O=c1sc2ccccc2n1CCCCN1CCN(CCn2c(=O)sc3ccccc32)CC1 [Compound 5d, 3-(2-(4-(4-(2-oxobenzo[d]thiazol-3(2H)-yl)butyl)piperazin-1-yl)ethyl)benzo[d]thiazol-2(3H)-one] | > 25 |  | > 25 | > 25 | > 25 | > 25 | > 25 | > 25 |  |
| O=c1sc2ccccc2n1CCN1CCN(CCn2c(=O)sc3ccccc32)CC1 [Compound 3b, 3,3′-(2,2′-(piperazine-1,4-diyl)bis(ethane-2,1-diyl))dibenzo[d]thaizol-2(3H)-one] | > 25 |  | > 25 | > 25 | > 25 | > 25 | > 25 | > 25 |  |

Further lines, with some results ahead:

| IC50 (NF-κB) [µg/mL] | iNOS inhibitory activity (in words) (iNOS) | SMILES | IC50 at 48 h [1] [µg/mL] | IC50 at 48 h [2] [µg/mL] | IC50 at 48 h [3] [µg/mL] | IC50 at 48 h [4] [µg/mL] | IC50 at 48 h [5] [µg/mL] | IC50 at 48 h [6] [µg/mL] | anti-inflammatory and antinociceptive activities (in words) [7] |
| --- | --- | --- | --- | --- | --- | --- | --- | --- | --- |
| > 25 |  | O=c1oc2ccccc2n1CCCCCCN1CCN(CCCn2c(=O)oc3ccccc32)CC1 [Compound 5m, 3-(3-(4-(6-(2-oxobenzo[d]oxazol-3(2H)-yl)hexyl)piperazin-1-yl)propyl)benzo[d]oxazol-2(3H)-one] | > 25 | > 25 | > 25 | > 25 | > 25 | > 25 |  |
| > 25 |  | O=c1oc2ccccc2n1CCN1CCN(CCn2c(=O)oc3ccccc32)CC1 [Compound 3a, 3,3′-(piperazine-1,4-diylbis(ethane-2,1-diyl))bis(benzo[d]oxazol-2(3H)-one)] | > 25 | > 25 | > 25 | > 25 | > 25 | > 25 |  |
| > 25 | no activity | O=c1oc2ccccc2n1CCCCN1CCN(CCCCn2c(=O)oc3ccccc32)CC1 [Compound 3e, 3,3′-(piperazine-1,4-diylbis(butane-4,1-diyl))bis(benzo[d]oxazol-2(3H)-one)] | > 25 | > 25 | > 25 | > 25 | > 25 | > 25 |  |
| > 25 |  | O=c1oc2ccccc2n1CCCN1CCN(CCn2c(=O)oc3ccccc32)CC1 [Compound 5a, 3-(3-(4-(2-(2-oxobenzo[d]oxazol-3(2H)-yl)ethyl)piperazin-1-yl)propyl)benzo[d]oxazol-2(3H)-one] | > 25 | > 25 | > 25 | > 25 | > 25 | > 25 |  |
